Measured values from ChEMBL document CHEMBL4138319, “Discovery, Synthesis, Pharmacological Profiling, and Biological Characterization of Brintonamides A-E, Novel Dual Protease and GPCR Modulators from a Marine Cyanobacterium” (J Med Chem, 2018).
Active and inactive are the calls of the source. The calls are words filed in the database; no cut-off is given here. Square brackets hold non-standard residues; d marks the D form. Peptide text beside a SMILES is read from it. * marks the point of attachment. ξ: configuration not given here. X4 = CC[C@H](C)[C@@H](OC(=O)[C@H](Cc1ccccc1)N(C)C)C(=O)*; X3 = CC[C@H](C)[C@@H](OC(=O)/C=C\c1ccccc1)C(=O)*; X5 = CC[C@H](C)[C@@H](OC(=O)C#Cc1ccccc1)C(=O)*; X2 = CC[C@H](C)[C@@H](OC(=O)CCc1ccccc1)C(=O)*; Hmp(2R,3S) = CC[C@H](C)[C@@H](O)C(=O)O; dNMeF = CN[C@H](Cc1ccccc1)C(=O)O; NMeL = CN[C@@H](CC(C)C)C(=O)O; dHiv = CC(C)[C@@H](O)C(=O)O; ξD = NC(CC(=O)O)C(=O)O

Tests used:
Kallikrein-7 [1] = target: T1, Kallikrein-7 (Homo sapiens, UniProt P49862); assay: Inhibition of kallikrein 7 (unknown origin) by fluorescence assay
Procedure, shortened: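 Protease panel screen: 10-dose titrations, 3-fold serial dilution from 100 μM, singlet. Protease activity is followed as the time-course rise in fluorescence from a labeled peptide substrate, and the initial linear slope (signal/min) is analysed.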
Target sequence in this assay (P49862 whole entry): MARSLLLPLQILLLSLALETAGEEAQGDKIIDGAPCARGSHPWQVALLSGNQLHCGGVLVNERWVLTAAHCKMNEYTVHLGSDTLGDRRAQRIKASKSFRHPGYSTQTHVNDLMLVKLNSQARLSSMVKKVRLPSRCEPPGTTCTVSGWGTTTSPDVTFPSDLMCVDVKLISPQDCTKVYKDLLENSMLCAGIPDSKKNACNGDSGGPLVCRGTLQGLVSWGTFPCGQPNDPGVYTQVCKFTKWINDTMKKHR

Caspase-14 = target: T2, Caspase-14 (Homo sapiens, UniProt P31944); assay: Inhibition of human caspase 14 using Ac-WEHD-AMC fluorogenic peptide as substrate by fluorescence assay
T2 sequence (P31944 whole entry): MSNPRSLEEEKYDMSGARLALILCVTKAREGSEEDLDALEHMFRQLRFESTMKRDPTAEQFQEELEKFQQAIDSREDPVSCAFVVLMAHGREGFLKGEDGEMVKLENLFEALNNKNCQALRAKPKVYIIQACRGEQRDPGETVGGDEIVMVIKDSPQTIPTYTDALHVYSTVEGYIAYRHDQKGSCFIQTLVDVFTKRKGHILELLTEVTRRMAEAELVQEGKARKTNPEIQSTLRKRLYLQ
Procedure, shortened: (§1)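 Activity followed as a time course of rising fluorescence from a fluorescently labelled peptide substrate. The initial linear slope (signal/min) was used.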

[2] = target: Somatostatin receptor type 3 (Homo sapiens, UniProt P32745); assay: Antagonist activity at human SSTR3 expressed in HEK293 cells assessed as [Tyr1]-somatostatin 14-induced beta-arrestin recruitment pre-incubated for 30 mins before [Tyr1]-somatostatin 14 stimulation for 90 or 180 mins by chemiluminescence method; type: functional, cell-based
Sequence of Somatostatin receptor type 3 (P32745 whole entry): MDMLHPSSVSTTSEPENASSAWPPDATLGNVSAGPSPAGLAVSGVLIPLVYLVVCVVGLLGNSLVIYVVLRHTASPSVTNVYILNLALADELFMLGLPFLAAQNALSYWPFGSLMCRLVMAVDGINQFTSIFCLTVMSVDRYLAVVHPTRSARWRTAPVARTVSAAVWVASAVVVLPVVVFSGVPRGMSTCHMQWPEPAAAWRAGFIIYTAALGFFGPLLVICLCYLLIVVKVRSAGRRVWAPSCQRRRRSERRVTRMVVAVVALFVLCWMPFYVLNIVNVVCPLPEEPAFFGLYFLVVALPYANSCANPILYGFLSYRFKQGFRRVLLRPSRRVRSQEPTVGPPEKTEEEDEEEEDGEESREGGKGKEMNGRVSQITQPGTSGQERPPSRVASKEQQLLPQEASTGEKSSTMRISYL
Procedure, shortened: (§2)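 PathHunter β-arrestin complementation assay, antagonist mode. Cells co-express ProLink-tagged GPCR and enzyme-acceptor-tagged β-arrestin and are pre-incubated with sample for 30 min at 37 °C or room temperature. Dose-response: 10 points, 3-fold dilutions from 20 μM, in duplicate.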

[3] = target: Atypical chemokine receptor 3 (Homo sapiens, UniProt P25106); assay: Agonist activity at human CXCR7 expressed in CHOK1 cells assessed as induction of beta-arrestin recruitment by chemiluminescence method; type: functional, cell-based
Sequence of Atypical chemokine receptor 3 (P25106 whole entry, the tested form may be a part): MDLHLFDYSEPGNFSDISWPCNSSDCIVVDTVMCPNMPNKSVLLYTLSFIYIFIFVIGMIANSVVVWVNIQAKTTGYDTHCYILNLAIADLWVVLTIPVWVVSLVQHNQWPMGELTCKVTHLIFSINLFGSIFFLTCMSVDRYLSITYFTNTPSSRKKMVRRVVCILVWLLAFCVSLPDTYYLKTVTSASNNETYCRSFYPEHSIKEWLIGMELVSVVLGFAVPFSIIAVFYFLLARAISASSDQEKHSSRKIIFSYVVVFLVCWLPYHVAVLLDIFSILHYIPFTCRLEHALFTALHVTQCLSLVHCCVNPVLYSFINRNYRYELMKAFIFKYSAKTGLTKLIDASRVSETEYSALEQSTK
Procedure, shortened: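 PathHunter β-arrestin enzyme-fragment complementation assay in cells stably co-expressing ProLink-tagged GPCR and enzyme-acceptor-tagged β-arrestin. Sample is added to cells and incubated 90 or 180 min at 37 °C or room temperature, with 1% final vehicle. Detection reagent is added for 1 h at room temperature and chemiluminescence is read. % activity is taken relative to vehicle and maximal control ligand. Dose-response: 10 points, 3-fold dilutions from 20 μM, in duplicate.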

MDA-MB-231 [4] = assay: Antiproliferative activity against human MDA-MB-231 cells after 48 hrs by MTT assay; type: functional, cell-based
Procedure, shortened: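 MDA-MB-231 cells are grown in DMEM with 10% FBS and seeded at 10,000 cells/well for 24 h. Cells are then exposed to graded compound concentrations or DMSO for 48 h. Viability is measured by MTT.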

Oxytocin receptor = target: T3, Oxytocin receptor (Homo sapiens, UniProt P30559); assay: Antagonist activity at human OXTR expressed in CHOK1 cells assessed as oxytocin-induced beta-arrestin recruitment pre-incubated for 30 mins before oxytocin stimulation for 90 or 180 mins by chemiluminescence method; type: functional, cell-based; procedure, shortened: as §2
T3 sequence (P30559 whole entry): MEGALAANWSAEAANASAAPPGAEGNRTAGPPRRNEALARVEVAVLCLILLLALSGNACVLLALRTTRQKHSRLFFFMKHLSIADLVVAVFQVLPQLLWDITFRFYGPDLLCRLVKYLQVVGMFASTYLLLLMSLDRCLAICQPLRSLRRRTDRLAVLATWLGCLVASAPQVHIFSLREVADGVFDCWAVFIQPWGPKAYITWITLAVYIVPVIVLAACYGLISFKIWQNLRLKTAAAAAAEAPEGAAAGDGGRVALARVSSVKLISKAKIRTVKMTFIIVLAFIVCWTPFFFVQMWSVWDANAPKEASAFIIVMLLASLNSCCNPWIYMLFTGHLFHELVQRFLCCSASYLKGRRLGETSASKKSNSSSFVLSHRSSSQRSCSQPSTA

[5] = target: T4, C-C chemokine receptor type 10 (Homo sapiens, UniProt P46092); assay: Antagonist activity at human CCR10 expressed in human U2OS cells assessed as inhibition of CCL27-induced beta-arrestin recruitment pre-incubated for 30 mins before CCL27 stimulation for 90 or 180 mins by chemiluminescence method; type: functional, cell-based; procedure, shortened: as §2
T4 sequence (P46092 whole entry): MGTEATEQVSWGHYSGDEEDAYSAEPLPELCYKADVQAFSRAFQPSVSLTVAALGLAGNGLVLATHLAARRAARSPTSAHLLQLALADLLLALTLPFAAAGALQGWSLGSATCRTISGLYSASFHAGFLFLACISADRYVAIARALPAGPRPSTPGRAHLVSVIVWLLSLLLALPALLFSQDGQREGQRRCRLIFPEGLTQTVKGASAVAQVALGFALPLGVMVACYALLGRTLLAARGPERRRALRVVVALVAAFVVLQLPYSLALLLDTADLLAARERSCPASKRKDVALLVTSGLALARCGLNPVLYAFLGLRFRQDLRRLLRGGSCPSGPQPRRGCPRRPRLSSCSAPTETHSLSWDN

Kallikrein-7 [6] = target: T1, Kallikrein-7; assay: Inhibition of kallikrein 7 (unknown origin) using fluorescently labeled peptide substrate by fluorescence assay
Procedure, shortened: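 KLK7 follow-up: 10-dose titrations, 3-fold serial dilution from 100 μM, in duplicate, with gabexate mesylate as positive control. Fluorescence from the labeled peptide substrate is monitored over time, and the initial linear slope (signal/min) is used to derive IC50.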
Target sequence in this assay (P49862 30-253 limits assumed): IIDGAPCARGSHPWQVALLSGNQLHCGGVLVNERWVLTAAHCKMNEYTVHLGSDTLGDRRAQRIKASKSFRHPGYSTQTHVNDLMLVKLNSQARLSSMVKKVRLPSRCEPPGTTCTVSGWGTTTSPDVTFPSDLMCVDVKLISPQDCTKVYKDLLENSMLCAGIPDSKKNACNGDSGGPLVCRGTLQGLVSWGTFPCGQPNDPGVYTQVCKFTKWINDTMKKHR

Substance-K receptor = target: T5, Substance-K receptor (Homo sapiens, UniProt P21452); assay: Antagonist activity at human TACR2 expressed in CHOK1 cells assessed as substance P-induced beta-arrestin recruitment pre-incubated for 30 mins before substance P stimulation for 90 or 180 mins by chemiluminescence method; type: functional, cell-based; procedure, shortened: as §2
T5 sequence (P21452 whole entry): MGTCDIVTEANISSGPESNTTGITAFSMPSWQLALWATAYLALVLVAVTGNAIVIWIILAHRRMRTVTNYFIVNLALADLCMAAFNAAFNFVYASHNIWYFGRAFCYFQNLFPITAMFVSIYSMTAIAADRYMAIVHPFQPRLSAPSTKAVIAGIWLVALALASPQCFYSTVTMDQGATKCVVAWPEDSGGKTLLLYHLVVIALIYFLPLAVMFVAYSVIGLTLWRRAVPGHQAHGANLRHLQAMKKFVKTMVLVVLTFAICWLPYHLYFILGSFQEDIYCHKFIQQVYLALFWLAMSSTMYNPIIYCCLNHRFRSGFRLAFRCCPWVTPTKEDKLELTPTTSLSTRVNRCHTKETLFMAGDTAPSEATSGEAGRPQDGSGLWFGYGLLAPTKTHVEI

MDA-MB-231 [7] = assay: Antiproliferative activity against human MDA-MB-231 cells assessed as reduction in cell viability at 32 uM after 48 hrs by MTT assay; type: functional
Procedure, shortened: (§3)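 MDA-MB-231 cells seeded at 10,000 cells/well in DMEM with 10% FBS and left 24 h, then exposed to compound or DMSO solvent control for 48 h. Viability read by MTT, compared with solvent control.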

MDA-MB-231 [8] = assay: Antiproliferative activity against human MDA-MB-231 cells assessed as reduction in cell viability at 100 uM after 48 hrs by MTT assay; type: functional; procedure, shortened: as §3
[9] = Inhibition of chymotrypsin (unknown origin) by fluorescence assay; parameters: species or system Homo sapiens
Kallikrein-7 [10] = target: T1, Kallikrein-7; assay: Mixed type inhibition of kallikrein 7 (unknown origin) using fluorescently labeled peptide substrate by fluorescence assay based Michaelis-Menten kinetic plot analysis
Target sequence in this assay (P49862 30-253 limits assumed): as the sequence (P49862 30-253 limits assumed) above

Chymase = target: T6, Chymase (Homo sapiens, UniProt P23946); assay: Inhibition of chymase (unknown origin) by fluorescence assay; procedure, shortened: as §1
T6 sequence (P23946 whole entry): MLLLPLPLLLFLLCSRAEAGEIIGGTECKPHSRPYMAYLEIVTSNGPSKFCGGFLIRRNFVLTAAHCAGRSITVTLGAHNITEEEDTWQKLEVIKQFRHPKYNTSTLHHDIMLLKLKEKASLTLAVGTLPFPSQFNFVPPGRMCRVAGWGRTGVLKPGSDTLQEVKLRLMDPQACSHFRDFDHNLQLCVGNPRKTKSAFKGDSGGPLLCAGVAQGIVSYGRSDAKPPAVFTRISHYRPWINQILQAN

MDA-MB-231 [11] = assay: Antimigratory activity against human MDA-MB-231 cells at 10 uM after 48 hrs by transwell migration assay relative to control; type: functional
[12] = Homo sapiens, MDA-MB-231, 48 h, read-out: IC50

Compound	IC50 (Kallikrein-7 [1]) [µM]	IC50 (Caspase-14) [µM]	IC50 [2] [µM]	EC50 [3] [µM]	IC50 (MDA-MB-231 [4]; mda-mb-231)	IC50 (Oxytocin receptor) [µM]	IC50 [5] [µM]	inhibition (Kallikrein-7 [6])	IC50 (Substance-K receptor) [µM]	Activity (MDA-MB-231 [7]) [%]	IC50 (MDA-MB-231 [4]; [12]) [µM]	Activity (MDA-MB-231 [8]) [%]	IC50 [9] [µM]	inhibition (Kallikrein-7 [10])	IC50 (Chymase) [µM]	Activity (MDA-MB-231 [11])
CCOC(=O)c1ccc(OC(=O)CCCCCNC(=N)N)cc1	20.4	–	–	–	–	–	–	–	–	–	–	–	–	–	–	–
CC[C@H](C)[C@H](N)C(=O)N[C@@H](CCC(=O)O)C(=O)N[C@H](C(=O)NC(C=O)CC(=O)O)[C@@H](C)O (some centres not stated) (H-IET[ξD]-aldehyde)	–	7.28	–	–	–	–	–	–	–	–	–	–	–	–	–	–
COC(=O)[C@@H]1CCCN1C(=O)[C@@H](Cc1ccccc1)N(C)C(=O)[C@H](C)NC(=O)[C@H](CC(C)C)N(C)C(=O)CNC(=O)[C@@H]1CCCN1C(=O)[C@H](O)C(C)C (H-[dHiv]PG[NMeL]A[dNMeF]P-OMe)	–	–	> 20	> 20	Not Active	> 20	> 20	Active	> 20	–	–	–	–	–	–	–
CC[C@H](C)[C@@H](OC(=O)CCc1ccccc1)C(=O)N1CCC[C@H]1C(=O)NCC(=O)N(C)[C@@H](CC(C)C)C(=O)N[C@@H](C)C(=O)N(C)[C@H](Cc1ccccc1)C(=O)N1CCC[C@H]1C(=O)OC (X2-PG[NMeL]A[dNMeF]P-OMe)	–	–	> 20	7.81	–	5.32	3.14	Active	3.22	50	–	–	–	–	–	–
CC[C@H](C)[C@@H](OC(=O)/C=C\c1ccccc1)C(=O)N1CCC[C@H]1C(=O)NCC(=O)N(C)[C@@H](CC(C)C)C(=O)N[C@@H](C)C(=O)N(C)[C@H](Cc1ccccc1)C(=O)N1CCC[C@H]1C(=O)OC (X3-PG[NMeL]A[dNMeF]P-OMe)	–	–	> 20	5.92	–	5.76	2.71	Active	4.61	–	14.9	–	–	–	–	–
CC[C@H](C)[C@@H](OC(=O)[C@H](Cc1ccccc1)N(C)C)C(=O)N1CCC[C@H]1C(=O)NCC(=O)N(C)[C@@H](CC(C)C)C(=O)N[C@@H](C)C(=O)N(C)[C@H](Cc1ccccc1)C(=O)N1CCC[C@H]1C(=O)OC (X4-PG[NMeL]A[dNMeF]P-OMe)	–	–	6.11	10.5	–	> 20	> 20	Active	5.51	–	–	50	–	–	–	–
CC[C@H](C)[C@@H](OC(=O)C#Cc1ccccc1)C(=O)N1CCC[C@H]1C(=O)NCC(=O)N(C)[C@@H](CC(C)C)C(=O)N[C@@H](C)C(=O)N(C)[C@H](Cc1ccccc1)C(=O)N1CCC[C@H]1C(=O)OC (X5-PG[NMeL]A[dNMeF]P-OMe)	–	–	> 20	> 20	–	> 20	> 20	Active	> 20	–	60	–	–	–	–	–
CC[C@H](C)[C@@H](O)C(=O)N1CCC[C@H]1C(=O)NCC(=O)N(C)[C@@H](CC(C)C)C(=O)N[C@@H](C)C(=O)N(C)[C@H](Cc1ccccc1)C(=O)N1CCC[C@H]1C(=O)OC ({Hmp(2R,3S)}-PG[NMeL]A[dNMeF]P-OMe)	22.1	50.3	> 20	> 20	Not Active	> 20	> 20	Active	> 20	–	–	–	8.98	Active	101	inactive
CC(C)C[C@H](NC(=O)[C@@H](NC(=O)N[C@@H](Cc1ccccc1)C(=O)O)C1CCNC(=N)N1)C(=O)N[C@H](C=O)Cc1ccccc1 (some centres not stated) [CHYMOSTATIN]	–	–	–	–	–	–	–	–	–	–	–	–	0.00031	–	0.00936	–
